≈ marks a conversion by molar mass, not a printed value.
How the values were obtained:
Type in all cases: functional
Candida albicans [1] = assay: Antifungal activity against Candida albicans ATCC 10231 after 24 to 72 hrs by microdilution method
How it was run: (§1)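 Broth microdilution MIC in U-bottom 96-well plates. Compound stock made in Sabouraud dextrose broth/DMSO (9:1) and serially diluted with SDB. Fungal suspension (1 × 10^3 CFU/mL) added to give a final inoculum of 0.5 × 10^3 CFU/mL. Plates incubated at 35 °C and read at 24, 48 and 72 h. MIC is the lowest concentration with no visible growth compared with a drug-free control well.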

Nakaseomyces glabratus = assay: Antifungal activity against Candida glabrata ATCC 90030 after 24 to 72 hrs by microdilution method; how it was run: as §1
Saccharomyces cerevisiae [2] = assay: Antifungal activity against Saccharomyces cerevisiae NCYC 694 after 24 to 72 hrs by microdilution method; how it was run: as §1
Saccharomyces cerevisiae [3] = assay: Antifungal activity against Saccharomyces cerevisiae ATCC 9763 after 24 to 72 hrs by microdilution method; how it was run: as §1
Aspergillus niger = assay: Antifungal activity against Aspergillus niger ATCC 16404 after 24 to 72 hrs by microdilution method; how it was run: as §1
Candida albicans [4] = assay: Ratio of fluconazole MIC to compound MIC for Candida albicans ATCC 10231
Saccharomyces cerevisiae [5] = assay: Ratio of fluconazole MIC to compound MIC for Saccharomyces cerevisiae NCYC 694

| SMILES | MIC (Candida albicans [1]) | MIC (Nakaseomyces glabratus) | MIC (Saccharomyces cerevisiae [2]) | MIC (Saccharomyces cerevisiae [3]) | MIC (Aspergillus niger) | Ratio (Candida albicans [4]) | Ratio (Saccharomyces cerevisiae [5]) |
| --- | --- | --- | --- | --- | --- | --- | --- |
| O=C1c2ccccc2O[C@@H](c2ccccc2)[C@@H]1n1cncn1 (relative stereo) | 31.3 µg/mL (≈ 107 µM) | > 62.5 µg/mL | > 125 µg/mL | 125 µg/mL (≈ 429 µM) | > 62.5 µg/mL | – | – |
| O=C1c2ccccc2O[C@@H](c2ccc(Cl)cc2)[C@@H]1n1cncn1 (relative stereo) | 3.9 µg/mL (≈ 12 µM) | > 62.5 µg/mL | > 125 µg/mL | 3.9 µg/mL (≈ 12 µM) | > 62.5 µg/mL | – | – |
| O=C1c2ccccc2O[C@@H](c2ccc(F)cc2)[C@@H]1n1cncn1 (relative stereo) | 3.9 µg/mL (≈ 12.6 µM) | 31.3 µg/mL (≈ 101 µM) | 0.98 µg/mL (≈ 3.17 µM) | 3.9 µg/mL (≈ 12.6 µM) | > 62.5 µg/mL | 8 | 16 |
| Cc1ccc([C@@H]2Oc3ccccc3C(=O)[C@H]2n2cncn2)cc1 (relative stereo) | > 125 µg/mL | > 62.5 µg/mL | > 125 µg/mL | > 125 µg/mL | > 62.5 µg/mL | – | – |
| COc1ccc([C@@H]2Oc3ccccc3C(=O)[C@H]2n2cncn2)cc1 (relative stereo) | > 125 µg/mL | > 62.5 µg/mL | > 125 µg/mL | 125 µg/mL (≈ 389 µM) | > 62.5 µg/mL | – | – |
| O=C1c2ccccc2O[C@@H](c2cccc(Cl)c2)[C@@H]1n1cncn1 (relative stereo) | 3.9 µg/mL (≈ 12 µM) | 62.5 µg/mL (≈ 192 µM) | 1.95 µg/mL (≈ 5.99 µM) | > 125 µg/mL | > 62.5 µg/mL | 8 | 8 |
| O=C1c2ccccc2O[C@@H](c2cccc(F)c2)[C@@H]1n1cncn1 (relative stereo) | 15.6 µg/mL (≈ 50.4 µM) | > 62.5 µg/mL | > 125 µg/mL | 15.6 µg/mL (≈ 50.4 µM) | > 62.5 µg/mL | 2 | – |
| COc1cccc([C@@H]2Oc3ccccc3C(=O)[C@H]2n2cncn2)c1 (relative stereo) | > 125 µg/mL | > 62.5 µg/mL | > 125 µg/mL | > 125 µg/mL | > 62.5 µg/mL | – | – |
| O=C1c2ccccc2O[C@@H](c2ccccc2Cl)[C@@H]1n1cncn1.O=[N+]([O-])O (relative stereo) | > 125 µg/mL | > 62.5 µg/mL | > 125 µg/mL | 125 µg/mL | > 62.5 µg/mL | – | – |
| COc1ccccc1[C@@H]1Oc2ccccc2C(=O)[C@H]1n1cncn1.O=[N+]([O-])O (relative stereo) | > 125 µg/mL | > 62.5 µg/mL | > 125 µg/mL | > 125 µg/mL | > 62.5 µg/mL | – | – |
| O=C1c2ccccc2O[C@@H](c2ccc(Cl)cc2Cl)[C@@H]1n1cncn1 (relative stereo) | 125 µg/mL (≈ 347 µM) | > 62.5 µg/mL | 31.3 µg/mL (≈ 86.9 µM) | 31.3 µg/mL (≈ 86.9 µM) | > 62.5 µg/mL | – | – |
| O/N=C1\c2ccccc2O[C@@H](c2ccccc2)[C@@H]1n1cncn1 (relative stereo) | > 125 µg/mL | > 62.5 µg/mL | > 125 µg/mL | 125 µg/mL (≈ 408 µM) | > 62.5 µg/mL | – | – |
| O/N=C1\c2ccccc2O[C@@H](c2ccc(Cl)cc2Cl)[C@@H]1n1cncn1 (relative stereo) | > 125 µg/mL | > 62.5 µg/mL | > 125 µg/mL | 62.5 µg/mL (≈ 167 µM) | > 62.5 µg/mL | – | – |
| OC(Cn1cncn1)(Cn1cncn1)c1ccc(F)cc1F [FLUCONAZOLE] | 31.3 µg/mL (≈ 102 µM) | 31.3 µg/mL (≈ 102 µM) | 15.6 µg/mL (≈ 50.9 µM) | 15.6 µg/mL (≈ 50.9 µM) | > 125 µg/mL | – | – |
| CC(=O)N1CCN(c2ccc(OCC3COC(Cn4ccnc4)(c4ccc(Cl)cc4Cl)O3)cc2)CC1 (stereo unspecified) [KETOCONAZOLE] | – | – | – | – | 15.6 µg/mL (≈ 29.4 µM) | – | – |
